# Reference: ChEMBL document CHEMBL5058577, “EUbOPEN Chemogenomics Library 2 (Multiplex)” (2022)
# Test system: U2OS
# Experiment: Multiplex assay against U2OS
# Format: toxicity, cell-based
# Details: human
# Procedure, shortened: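 Compound was added to live cells that had been stained at seeding with Hoechst33342, BioTracker Green Microtubule Cytoskeleton Dye, MitoTracker Red and Annexin V Alexa Fluor 680, and imaging followed on a CQ1 microscope at 37°C and 5% CO2. CellPathfinder machine-learning gating divided cells into Hoechst high-intensity objects or normal cells, normal cells into healthy, pyknosed or fragmented nuclei, and pyknosed cells into mitotic or apoptotic. Tubulin, mitochondrial-mass and membrane-permeability phenotypes are per cents of healthy-nucleus cells.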
# [1] = 12 h, 1 µM, compound concentration 1 uM, replicate 1
# [2] = 12 h, 1 µM, compound concentration 1 uM, replicate 2
# [3] = 12 h, 10 µM, compound concentration 10 uM, replicate 1
# [4] = 12 h, 10 µM, compound concentration 10 uM, replicate 2
# [5] = 24 h, 1 µM, compound concentration 1 uM, replicate 1
# [6] = 24 h, 1 µM, compound concentration 1 uM, replicate 2
# [7] = 24 h, 10 µM, compound concentration 10 uM, replicate 1
# [8] = 24 h, 10 µM, compound concentration 10 uM, replicate 2
# [9] = 48 h, 1 µM, compound concentration 1 uM, replicate 1
# [10] = 48 h, 1 µM, compound concentration 1 uM, replicate 2
# [11] = 48 h, 10 µM, compound concentration 10 uM, replicate 1
# [12] = 48 h, 10 µM, compound concentration 10 uM, replicate 2
smiles,measurement,setting,value
CCc1cc2cc(NS(=O)(=O)c3ccc(C#N)cc3)ccc2n(CC)c1=O,Population Apoptotic (%),[1],88%
same,Population Fragmented Nuclei (%),[1],30%
same,Population Healthy Nuclei (%),[1],60%
same,Population Hoechst High Intensity Objects (%),[1],3%
same,Population Membrane Permeable-Phenotype (%),[1],4%
same,Population Mitochondria Different-Phenotype (%),[1],2%
same,Population Mitotic Cells (%),[1],11%
same,Population Normal (%),[1],96%
same,Population Pyknosed Nuclei (%),[1],9%
same,Population Tubulin-Different-Phenotype (%),[1],2%
same,Total Cell Count,[1],286
same,Population Apoptotic (%),[2],100%
same,Population Fragmented Nuclei (%),[2],26%
same,Population Healthy Nuclei (%),[2],70%
same,Population Hoechst High Intensity Objects (%),[2],1%
same,Population Membrane Permeable-Phenotype (%),[2],8%
same,Population Mitotic Cells (%),[2],0%
same,Population Normal (%),[2],98%
same,Population Pyknosed Nuclei (%),[2],3%
same,Population Tubulin-Different-Phenotype (%),[2],7%
same,Total Cell Count,[2],113
same,Population Apoptotic (%),[3],66%
same,Population Fragmented Nuclei (%),[3],28%
same,Population Healthy Nuclei (%),[3],64%
same,Population Hoechst High Intensity Objects (%),[3],2%
same,Population Membrane Permeable-Phenotype (%),[3],9%
same,Population Mitochondria Different-Phenotype (%),[3],3%
same,Population Mitotic Cells (%),[3],33%
same,Population Normal (%),[3],97%
same,Population Pyknosed Nuclei (%),[3],6%
same,Population Tubulin-Different-Phenotype (%),[3],4%
same,Total Cell Count,[3],220
same,Population Apoptotic (%),[4],87%
same,Population Fragmented Nuclei (%),[4],13%
same,Population Healthy Nuclei (%),[4],80%
same,Population Membrane Permeable-Phenotype (%),[4],6%
same,Population Mitotic Cells (%),[4],12%
same,Population Pyknosed Nuclei (%),[4],5%
same,Total Cell Count,[4],139
same,Population Apoptotic (%),[5],85%
same,Population Fragmented Nuclei (%),[5],29%
same,Population Healthy Nuclei (%),[5],61%
same,Population Hoechst High Intensity Objects (%),[5],2%
same,Population Membrane Permeable-Phenotype (%),[5],9%
same,Population Mitochondria Different-Phenotype (%),[5],2%
same,Population Mitotic Cells (%),[5],14%
same,Population Normal (%),[5],97%
same,Population Pyknosed Nuclei (%),[5],8%
same,Population Tubulin-Different-Phenotype (%),[5],6%
same,Total Cell Count,[5],335
same,Population Apoptotic (%),[6],88%
same,Population Fragmented Nuclei (%),[6],16%
same,Population Healthy Nuclei (%),[6],75%
same,Population Hoechst High Intensity Objects (%),[6],1%
same,Population Membrane Permeable-Phenotype (%),[6],7%
same,Population Mitochondria Different-Phenotype (%),[6],7%
same,Population Mitotic Cells (%),[6],11%
same,Population Normal (%),[6],98%
same,Population Pyknosed Nuclei (%),[6],7%
same,Population Tubulin-Different-Phenotype (%),[6],3%
same,Total Cell Count,[6],126
same,Population Apoptotic (%),[7],95%
same,Population Fragmented Nuclei (%),[7],23%
same,Population Healthy Nuclei (%),[7],67%
same,Population Hoechst High Intensity Objects (%),[7],3%
same,Population Membrane Permeable-Phenotype (%),[7],4%
same,Population Mitochondria Different-Phenotype (%),[7],2%
same,Population Mitotic Cells (%),[7],4%
same,Population Normal (%),[7],96%
same,Population Pyknosed Nuclei (%),[7],9%
same,Population Tubulin-Different-Phenotype (%),[7],1%
same,Total Cell Count,[7],263
same,Population Apoptotic (%),[8],80%
same,Population Fragmented Nuclei (%),[8],14%
same,Population Healthy Nuclei (%),[8],79%
same,Population Membrane Permeable-Phenotype (%),[8],6%
same,Population Mitotic Cells (%),[8],20%
same,Population Pyknosed Nuclei (%),[8],6%
same,Population Tubulin-Different-Phenotype (%),[8],2%
same,Total Cell Count,[8],159
same,Population Apoptotic (%),[9],89%
same,Population Fragmented Nuclei (%),[9],21%
same,Population Healthy Nuclei (%),[9],70%
same,Population Hoechst High Intensity Objects (%),[9],2%
same,Population Membrane Permeable-Phenotype (%),[9],6%
same,Population Mitochondria Different-Phenotype (%),[9],3%
same,Population Mitotic Cells (%),[9],10%
same,Population Normal (%),[9],97%
same,Population Pyknosed Nuclei (%),[9],8%
same,Population Tubulin-Different-Phenotype (%),[9],2%
same,Total Cell Count,[9],450
same,Population Apoptotic (%),[10],84%
same,Population Fragmented Nuclei (%),[10],19%
same,Population Healthy Nuclei (%),[10],73%
same,Population Hoechst High Intensity Objects (%),[10],3%
same,Population Mitochondria Different-Phenotype (%),[10],5%
same,Population Mitotic Cells (%),[10],15%
same,Population Normal (%),[10],96%
same,Population Pyknosed Nuclei (%),[10],6%
same,Population Tubulin-Different-Phenotype (%),[10],3%
same,Total Cell Count,[10],192
same,Population Apoptotic (%),[11],88%
same,Population Fragmented Nuclei (%),[11],18%
same,Population Healthy Nuclei (%),[11],72%
same,Population Hoechst High Intensity Objects (%),[11],3%
same,Population Membrane Permeable-Phenotype (%),[11],6%
same,Population Mitochondria Different-Phenotype (%),[11],2%
same,Population Mitotic Cells (%),[11],11%
same,Population Normal (%),[11],96%
same,Population Pyknosed Nuclei (%),[11],9%
same,Population Tubulin-Different-Phenotype (%),[11],3%
same,Total Cell Count,[11],387
same,Population Apoptotic (%),[12],96%
same,Population Fragmented Nuclei (%),[12],15%
same,Population Healthy Nuclei (%),[12],73%
same,Population Hoechst High Intensity Objects (%),[12],2%
same,Population Membrane Permeable-Phenotype (%),[12],8%
same,Population Mitochondria Different-Phenotype (%),[12],3%
same,Population Mitotic Cells (%),[12],3%
same,Population Normal (%),[12],97%
same,Population Pyknosed Nuclei (%),[12],11%
same,Population Tubulin-Different-Phenotype (%),[12],7%
same,Total Cell Count,[12],248
